# Measured values taken from article PMC11565791 (bioRxiv, 2025).
# What was measured:
# [1] = tested on: H3Kc9me3 mononucleosomes; assay: Fluorescence polarization, H3Kc9me3; assay type: binding; conditions: for specificity for H3K9me3 mark on nucleosomes: H3Kc9me3 vs H3K9me0 nucleosomes; for tighter binding to H3Kc9me3 nucleosome than to H3K9me3 peptide: Kd nucleosome vs Kd tail peptide
# [2] = tested on: H3K9me3 peptide (fluoresceinated H3 1-20); conditions: H3K9me3 vs H3K9me0 peptide; ref Canzio et al. 2011; cited from earlier work
# [3] = tested on: nucleation 'green' reporter (SF-GFP); assay: Flow cytometry, MAT ΔREIII HSS 'green' nucleation reporter; assay type: cell-based, Schizosaccharomyces pombe; conditions: separate experiment with Δckb1, SFigure 1J–L
# Summary of the method: (§1)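 Strains from −80°C stocks were revived on YES plates. Cells were grown overnight in 200 μL YES at 32°C to saturation. The next morning they were diluted 1:25 in YES into mid-log phase and analysed by flow cytometry for single-cell reporter fluorescence. Compensation and analysis followed a prior protocol.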
# [4] = tested on: spreading 'orange' reporter (mKO2); assay: Flow cytometry, MAT ΔREIII HSS 'orange' spreading reporter; assay type: cell-based, Schizosaccharomyces pombe; conditions: for spreading phenotype: Figure 3E-J run (fully separate from Figure 1)
# Summary of the method: as §1
# [5] = tested on: pSwi6 S18/24A (CKII-phosphorylated) (Schizosaccharomyces pombe); assay: fluorescence polarization
# [6] = tested on: unpSwi6 (unphosphorylated Swi6) (Schizosaccharomyces pombe); assay: fluorescence polarization; conditions: histone H3K9 unmethylated
# [7] = tested on: H3K9me3 peptide (fluoresceinated H3 1-20); assay: Fluorescence polarization, H3K9me3 tail peptide; assay type: binding
# Summary of the method: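 Fluoresceinated H3 1–20 K9me3 or K9me0 peptide was fixed at 100 nM. Purified Swi6, unphosphorylated or CK2-phosphorylated, was titrated at 0–200 μM. Fluorescence polarization was read at ex 485 / em 528 nm; Kd derived by curve fitting.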
# [8] = tested on: pSwi6 (CKII-phosphorylated Swi6) (Schizosaccharomyces pombe); assay: fluorescence polarization; conditions: histone H3 Kc9me3 (methyl-lysine analog)
# [9] = molecular target: the molecule itself; assay: SEC-MALS + cross-linking
# [10] = tested on: genomic loci (nucleators, spreading zones, euchromatin); assay: FLAG-Swi6 ChIP-seq; assay type: cell-based, S. pombe; conditions: for FLAG-Swi6 accumulation at nucleation sites versus wildtype: spike-in normalized, Figure 5B
# Summary of the method: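 FLAG ChIP: strains express FLAG-tagged Swi6 variants; IP with M2 anti-FLAG. pS18-pS24 ChIP: untagged strains; IP with anti-pS18-pS24 antibody; lysis buffer also contains 0.1 mM orthovanadate and 60 mM β-glycerophosphate. Both: grown to saturation in YES at 32°C, then 2 h at 18°C. 600×10^6 cells fixed with 1.5 mM EGS (30 min), then 1% formaldehyde (30 min). Drosophila spike-in added; three technical replicates; spike-in-adjusted cpm.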
# [11] = tested on: heterochromatin foci; assay: Swi6-GFP live cell imaging of nuclear foci; assay type: cell-based, S. pombe; conditions: Figure 4E,F
# Summary of the method: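 Swi6-GFP strains in a Sad1-mKO2 background were grown on YES 225 agar at 32°C for 3–5 days. Cells were then cultured in liquid YES 225 at 30°C with 250 rpm shaking to OD 0.2–0.6 before live-cell imaging.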
# [12] = tested on: H3K9me2; assay: H3K9me2 ChIP-seq; assay type: cell-based, S. pombe
# Summary of the method: (§2)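 Cells were grown overnight in YES at 32°C to saturation, diluted to OD 0.03 and grown to OD 1. 300×10^6 cells were fixed with 1% formaldehyde only and quenched with glycine. Chromatin was bead-beaten and sheared, then immunoprecipitated overnight at 4°C with anti-H3K9me2 or anti-H3K9me3. Reverse-crosslinked with proteinase K at 65°C. 40 bp paired-end reads; ChIP/input signal, mean of three repeats with 95% CI.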
# [13] = tested on: H3K9me3; assay: H3K9me3 ChIP-seq; assay type: cell-based, S. pombe
# Summary of the method: as §2
# [14] = MAT ΔREIII HSS, mean of three repeats
molecule,measurement,setting,value
"unpSwi6: recombinant Swi6 expressed in E. coli without CKII, His tag removed by TEV",specificity for H3K9me3 mark on nucleosomes,[1],19.4 X
same,tighter binding to H3Kc9me3 nucleosome than to H3K9me3 peptide,[1],68 X
same,"specificity for H3K9me3 peptide, previously reported",[2],~ 130 X
wildtype swi6: wildtype swi6 open reading frame in MAT ΔREIII HSS strain [reference compound],'green' (nucleation) reporter cells ON,[3],0.36%
same,'orange' (spreading) reporter cells ON,"[4]; separate experiment with Δckb1, SFigure 1J–L",7.04%
"H3K9me0 mononucleosome, 601 DNA 147 bp",binding signal (relative Kd (pSwi6 on H3Kc9me3 = 1)),[5]; histone H3K9 unmethylated,1.67
same,Kd,[6],2330 nM
pSwi6: Swi6 co-expressed with Casein Kinase II (CKII) in E. coli,"decrease in nucleosome affinity by phosphorylation, overall (pSwi6 vs unpSwi6)",[1]; Figure 4D,12 X
same,specificity for H3K9me3 mark on nucleosomes,[1],19 X
same,tighter binding to H3Kc9me3 nucleosome than to H3K9me3 peptide,[1],1.7 X
same,specificity for H3K9me3 peptide,[7]; H3K9me3 vs H3K9me0 peptide,~ 93 X
same,preference for H3K9me3 versus H3K9me2 peptides,[7]; SFigure 4C,~ 2.2 X
"H3Kc9me3 (MLA) mononucleosome, 601 DNA 147 bp",binding signal (relative Kd (pSwi6 on H3Kc9me3 = 1)),[5]; histone H3 Kc9me3 (methyl-lysine analog),0.38
same,binding signal (relative Kd (reference)),[8],1
phosphorylated Swi6 (pSwi6) (natural protein) MKKGGVRSYRRSSTSKRSVIDDDSEPELPSMTKEAIASHKADSGSSDNEVESDHESKSSSKKLKENAKEEEGGEEEEEDEYVVEKVLKHRMARKGGGYEYLLKWEGYDDPSDNTWSSEADCSGCKQLIEAYWNEHGGRPEPSKRKRTARPKKPEAKEPSPKSRKTDEDKHDKDSNEKIEDVNEKTIKFADKSQEEFNENGPPSGQPNGHIESDNESKSPSQKESNESEDIQIAETPSNVTPKKKPSPEVPKLPDNRELTVKQVENYDSWEDLVSSIDTIERKDDGTLEIYLTWKNGAISHHPSTITNKKCPQKMLQFYESHLTFRENE,stoichiometry N,[9],8
"FLAG-Swi6^6S/A: 3XFLAG tagged Swi6 S18/24/117–220A (protein, UniProt P40381 1-328, looked up, variant S18A S24A S117A S192A S212A S220A, 3XFLAG tag) Chromatin-associated protein …: MKKGGVRSYRRSSTSKRAVIDDDAEPELPSMTKEAIASHKADSGSSDNEVESDHESKSSSKKLKENAKEEEGGEEEEEDEYVVEKVLKHRMARKGGGYEYLLKWEGYDDPSDNTWSAEADCSGCKQLIEAYWNEHGGRPEPSKRKRTARPKKPEAKEPSPKSRKTDEDKHDKDSNEKIEDVNEKTIKFADKAQEEFNENGPPSGQPNGHIEADNESKSPAQKESNESEDIQIAETPSNVTPKKKPSPEVPKLPDNRELTVKQVENYDSWEDLVSSIDTIERKDDGTLEIYLTWKNGAISHHPSTITNKKCPQKMLQFYESHLTFRENE",FLAG-Swi6 accumulation at nucleation sites versus wildtype,[10],decline in accumulation
"Swi6^S18/24A-GFP: C-terminally super fold-GFP tagged Swi6 S18/24A (protein, UniProt P40381 1-328, looked up, variant S18A S24A, C-terminal superfolder GFP tag) Chromatin-associated protein …: MKKGGVRSYRRSSTSKRAVIDDDAEPELPSMTKEAIASHKADSGSSDNEVESDHESKSSSKKLKENAKEEEGGEEEEEDEYVVEKVLKHRMARKGGGYEYLLKWEGYDDPSDNTWSSEADCSGCKQLIEAYWNEHGGRPEPSKRKRTARPKKPEAKEPSPKSRKTDEDKHDKDSNEKIEDVNEKTIKFADKSQEEFNENGPPSGQPNGHIESDNESKSPSQKESNESEDIQIAETPSNVTPKKKPSPEVPKLPDNRELTVKQVENYDSWEDLVSSIDTIERKDDGTLEIYLTWKNGAISHHPSTITNKKCPQKMLQFYESHLTFRENE",partitioning relative to heterochromatin foci,[11],partition away from heterochromatin foci
"Swi6^6S/A -GFP: C-terminally super fold-GFP tagged Swi6 6S/A (protein, UniProt P40381 1-328, looked up, variant S18A S24A S117A S192A S212A S220A, C-terminal superfolder GFP tag) Chromatin-associated protein …: MKKGGVRSYRRSSTSKRAVIDDDAEPELPSMTKEAIASHKADSGSSDNEVESDHESKSSSKKLKENAKEEEGGEEEEEDEYVVEKVLKHRMARKGGGYEYLLKWEGYDDPSDNTWSAEADCSGCKQLIEAYWNEHGGRPEPSKRKRTARPKKPEAKEPSPKSRKTDEDKHDKDSNEKIEDVNEKTIKFADKAQEEFNENGPPSGQPNGHIEADNESKSPAQKESNESEDIQIAETPSNVTPKKKPSPEVPKLPDNRELTVKQVENYDSWEDLVSSIDTIERKDDGTLEIYLTWKNGAISHHPSTITNKKCPQKMLQFYESHLTFRENE",partitioning relative to heterochromatin foci,[11],partition away from heterochromatin foci
"swi6^loopX-S18/24A: double mutant of loopX and S18/24A (protein, UniProt P40381 1-328, looked up, variant S18A S24A R93A K94A) Chromatin-associated protein …: MKKGGVRSYRRSSTSKRAVIDDDAEPELPSMTKEAIASHKADSGSSDNEVESDHESKSSSKKLKENAKEEEGGEEEEEDEYVVEKVLKHRMAAAGGGYEYLLKWEGYDDPSDNTWSSEADCSGCKQLIEAYWNEHGGRPEPSKRKRTARPKKPEAKEPSPKSRKTDEDKHDKDSNEKIEDVNEKTIKFADKSQEEFNENGPPSGQPNGHIESDNESKSPSQKESNESEDIQIAETPSNVTPKKKPSPEVPKLPDNRELTVKQVENYDSWEDLVSSIDTIERKDDGTLEIYLTWKNGAISHHPSTITNKKCPQKMLQFYESHLTFRENE",spreading phenotype,[4],largely mimics that of swi6^S18/24A
"FLAG-Swi6^S18/24A: 3XFLAG tagged Swi6 S18/24A (protein, UniProt P40381 1-328, looked up, variant S18A S24A, 3XFLAG tag) Chromatin-associated protein …: MKKGGVRSYRRSSTSKRAVIDDDAEPELPSMTKEAIASHKADSGSSDNEVESDHESKSSSKKLKENAKEEEGGEEEEEDEYVVEKVLKHRMARKGGGYEYLLKWEGYDDPSDNTWSSEADCSGCKQLIEAYWNEHGGRPEPSKRKRTARPKKPEAKEPSPKSRKTDEDKHDKDSNEKIEDVNEKTIKFADKSQEEFNENGPPSGQPNGHIESDNESKSPSQKESNESEDIQIAETPSNVTPKKKPSPEVPKLPDNRELTVKQVENYDSWEDLVSSIDTIERKDDGTLEIYLTWKNGAISHHPSTITNKKCPQKMLQFYESHLTFRENE",FLAG-Swi6 accumulation at nucleation sites versus wildtype,[10],decline in accumulation
same,FLAG-Swi6 accumulation at cen I & II,"[10]; versus wildtype, Figure 5E, SFigure 7A",accumulates less than wildtype within previously mapped siRNA generating centers
same,FLAG-Swi6 accumulation at H3K9me2-negative loci,"[10]; versus wildtype, Figure 5F,G",accumulates above wildtype at several H3K9me2 negative loci
"swi6^S18/24A: swi6 mutant S18A and S24A (protein, UniProt P40381 1-328, looked up, variant S18A S24A) Chromatin-associated protein …: MKKGGVRSYRRSSTSKRAVIDDDAEPELPSMTKEAIASHKADSGSSDNEVESDHESKSSSKKLKENAKEEEGGEEEEEDEYVVEKVLKHRMARKGGGYEYLLKWEGYDDPSDNTWSSEADCSGCKQLIEAYWNEHGGRPEPSKRKRTARPKKPEAKEPSPKSRKTDEDKHDKDSNEKIEDVNEKTIKFADKSQEEFNENGPPSGQPNGHIESDNESKSPSQKESNESEDIQIAETPSNVTPKKKPSPEVPKLPDNRELTVKQVENYDSWEDLVSSIDTIERKDDGTLEIYLTWKNGAISHHPSTITNKKCPQKMLQFYESHLTFRENE",H3K9me2 in nucleators versus wildtype,"[12]; 300bp bins, SFigure 2",H3K9me2 is elevated in almost all nucleators
same,H3K9me2 level at MAT locus,[12]; [14],maintained similar levels of H3K9me2 to wildtype swi6
same,distance to the left of tlh2 at which H3K9me2 levels begin to drop,"[12]; tel IIR, relative to wildtype",~ 6.4 kb
same,H3K9me3 level at MAT locus,[13]; [14],much more closely mirrored Δswi6
same,H3K9me2 and H3K9me3 at mei4,"[13]; heterochromatin island mei4, SFigure 3A",no distinguishable differences
same,spreading phenotype,[4],more severe spreading defect than the oligomerization surface mutants alone
"swi6^loopX: ARK loop in the CD mutant (R93A and K94A) (protein, UniProt P40381 1-328, looked up, variant R93A K94A) Chromatin-associated protein …: MKKGGVRSYRRSSTSKRSVIDDDSEPELPSMTKEAIASHKADSGSSDNEVESDHESKSSSKKLKENAKEEEGGEEEEEDEYVVEKVLKHRMAAAGGGYEYLLKWEGYDDPSDNTWSSEADCSGCKQLIEAYWNEHGGRPEPSKRKRTARPKKPEAKEPSPKSRKTDEDKHDKDSNEKIEDVNEKTIKFADKSQEEFNENGPPSGQPNGHIESDNESKSPSQKESNESEDIQIAETPSNVTPKKKPSPEVPKLPDNRELTVKQVENYDSWEDLVSSIDTIERKDDGTLEIYLTWKNGAISHHPSTITNKKCPQKMLQFYESHLTFRENE",spreading phenotype,[4],moderate spreading defect
